Assays:
[1] = molecular target: T1, Angiotensin II receptor (Rattus norvegicus, UniProt P29089+P25095+P35351); assay: Inhibitory concentration that gave 50 percent displacement of specific binding of [3H]AII (2 nM) to Angiotensin II receptor; format: protein assay
T1 sequence (P29089 whole entry): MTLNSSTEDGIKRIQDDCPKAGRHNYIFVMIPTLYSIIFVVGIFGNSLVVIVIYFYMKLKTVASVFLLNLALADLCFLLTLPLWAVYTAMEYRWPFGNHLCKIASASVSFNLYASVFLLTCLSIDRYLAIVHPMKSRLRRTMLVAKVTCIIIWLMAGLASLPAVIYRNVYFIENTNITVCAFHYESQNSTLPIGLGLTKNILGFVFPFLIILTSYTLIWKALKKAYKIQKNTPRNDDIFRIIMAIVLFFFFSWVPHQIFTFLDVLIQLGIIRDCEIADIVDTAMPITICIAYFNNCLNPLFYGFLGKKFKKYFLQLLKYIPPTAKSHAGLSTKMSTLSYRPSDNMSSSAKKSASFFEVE
T1 sequence (P25095 whole entry): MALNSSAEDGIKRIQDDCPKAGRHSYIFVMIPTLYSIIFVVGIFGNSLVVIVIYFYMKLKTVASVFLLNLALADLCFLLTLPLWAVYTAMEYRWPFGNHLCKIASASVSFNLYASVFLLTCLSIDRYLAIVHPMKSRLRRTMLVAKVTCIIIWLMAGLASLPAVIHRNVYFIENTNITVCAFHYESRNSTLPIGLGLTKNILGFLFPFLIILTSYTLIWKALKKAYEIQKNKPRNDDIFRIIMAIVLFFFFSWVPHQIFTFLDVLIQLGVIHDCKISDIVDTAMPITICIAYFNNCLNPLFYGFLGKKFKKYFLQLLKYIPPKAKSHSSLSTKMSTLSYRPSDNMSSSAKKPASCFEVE
T1 sequence (P35351 whole entry): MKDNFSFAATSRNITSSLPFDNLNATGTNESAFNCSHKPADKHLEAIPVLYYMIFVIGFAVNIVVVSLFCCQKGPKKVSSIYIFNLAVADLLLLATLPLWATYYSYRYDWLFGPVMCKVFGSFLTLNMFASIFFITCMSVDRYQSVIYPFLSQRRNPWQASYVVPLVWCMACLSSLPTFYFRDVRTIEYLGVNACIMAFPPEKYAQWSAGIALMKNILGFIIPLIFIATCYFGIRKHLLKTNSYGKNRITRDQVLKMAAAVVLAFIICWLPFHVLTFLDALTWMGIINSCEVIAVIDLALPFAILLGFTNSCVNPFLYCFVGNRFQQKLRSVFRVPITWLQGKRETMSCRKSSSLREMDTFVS
How it was run: (§1)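 Rat adrenal cortical microsomes from male Sprague–Dawley rats, resuspended in 50 mM Tris pH 7.2, 5 mM MgCl2, 0.25% BSA. Membranes (0.02–0.03 mg protein) incubated with [3H]AII 2 nM plus varying inhibitor concentrations, 60 min at 25 °C with shaking. Glass-fiber filtration, scintillation counting, duplicates. Nonspecific binding defined with 1 μM unlabeled AII. IC50 taken from linear portion of displacement curve.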

[2] = Dissociation constant (pKa); format: physicochemical
[3] = molecular target: T1, Angiotensin II receptor; assay: Inhibitory concentration that gave 50 percent displacement of specific binding of [3H]AII (2 nM) to Angiotensin ll receptor; format: protein assay; how it was run: as §1

For `CCCCc1nc(Cl)c(COC(C)=O)n1Cc1ccc(C(=O)O)cc1`, the IC50 [1] was 5.3 µM.
`CCCCc1nc(Cl)c(CC(=O)O)n1Cc1ccccc1C(=O)O` showed an IC50 [1] of 38 µM.
Work on `CCCCc1nc(Cl)c(CC(=O)OC)n1Cc1ccc(NC(=O)c2ccccc2NS(C)(=O)=O)cc1` yielded a pKa [2] of 8.9 and an IC50 [1] of 2.3 µM.
`CCCCc1nc(Cl)c(COC)n1Cc1ccc(C(=O)Nc2cccc(C)c2C(=O)O)cc1` showed an IC50 [1] of 0.5 µM.
`CCCCc1nc(Cl)c(CC(=O)OC)n1Cc1ccc(NC(=O)c2cccc(C)c2NS(=O)(=O)C(F)(F)F)cc1` showed a pKa [2] of 4.5 and an IC50 [1] of 0.19 µM.
Compound `CCCCc1nc(Cl)c(CC(=O)OC)n1Cc1ccc(NC(=O)c2cc([N+](=O)[O-])cc([N+](=O)[O-])c2O)cc1` has a pKa [2] of 4.3 and an IC50 [1] of over 30 µM.
Work on `CCCCc1nc(Cl)c(CC(=O)OC)n1Cc1ccc(N2C(=O)c3ccccc3C2=O)cc1` yielded an IC50 [1] of 3.1 µM.
`O=C(O)c1ccccc1C(=O)Nc1ccc(Cn2ccnc2)cc1` showed an IC50 [3] of 100 µM.
`CCCCc1nc(Cl)c(CC(=O)OC)n1Cc1ccc(N(Cc2ccccc2)C(=O)c2ccccc2NS(=O)(=O)C(F)(F)F)cc1` gave a pKa [2] of 4.5 and an IC50 [1] of 2.7 µM.
In the case of `CCCCc1nc(Cl)c(CC(=O)OC)n1Cc1ccc(NC(=O)c2ccccc2NS(=O)(=O)C(F)(F)F)cc1`, the pKa [2] is reported as 4.5 and the IC50 [1] is reported as 0.5 µM.
`CCCCc1nc(Cl)c(CC(=O)OC)n1Cc1ccc(NC(=O)c2cc3ccccc3cc2C(=O)O)cc1` gave an IC50 [1] of 5.8 µM.
In the case of `O=C(O)c1ccccc1C(=O)Nc1ccc(Cn2ccnc2CCc2ccccc2)cc1`, the IC50 [3] is reported as 9.4 µM.
With `CCCCc1nc(Cl)c(COC)n1Cc1ccc(C(=O)N[C@@H](Cc2ccccc2)C(=O)O)cc1` the IC50 [1] was 22 µM.
With `CCCCc1nc(Cl)c(CC(=O)OC)n1Cc1ccc(N2C(=O)C(c3ccccc3)=C(c3ccccc3)C2=O)cc1` the IC50 [1] was over 10 µM.
With `CCCc1nccn1Cc1ccc(NC(=O)c2ccccc2C(=O)O)cc1` the IC50 [3] was 3.7 µM.
In the case of `CCCCCc1nccn1Cc1ccc(NC(=O)c2ccccc2C(=O)O)cc1`, the IC50 [3] is reported as 0.24 µM.
`CCCCc1nc(Cl)c(CC(=O)OC)n1Cc1ccccc1NC(=O)c1ccccc1NS(=O)(=O)C(F)(F)F` showed an IC50 [1] of over 100 µM.
With `O=C(O)c1ccccc1C(=O)Nc1ccc(Cn2ccnc2CC2CCCCC2)cc1` the IC50 [3] was 2.8 µM.
For `CCCCc1nc(Cl)c(CC(=O)OC)n1Cc1ccc(NC(=O)c2cc(I)ccc2NS(=O)(=O)C(F)(F)F)cc1`, the pKa [2] was 4.5 and the IC50 [1] was 3.4 µM.
For `COc1ccc(Cc2nccn2Cc2ccc(NC(=O)c3ccccc3C(=O)O)cc2)cc1`, the IC50 [3] was 2.5 µM.
For `CCCCc1nc(Cl)c(Cc2nnn[nH]2)n1Cc1cccc(-c2nnn[nH]2)c1`, the IC50 [1] was 3.8 µM.
In the case of `CCCCc1nc(Cl)c(CO)n1Cc1ccc(/C=N/O)cc1`, the IC50 [1] is reported as over 100 µM.
For `CCCCc1nc(Cl)c(COC)n1Cc1ccc(C(=O)Nc2ccccc2-c2nn[nH]n2)cc1`, the IC50 [1] was 0.57 µM.
For `Cc1nccn1Cc1ccc(NC(=O)c2ccccc2C(=O)O)cc1`, the IC50 [3] was 100 µM.
Compound `CCCCc1nc(Cl)c(CC(=O)OC)n1Cc1ccc(NC(=O)c2cc(C)ccc2C(=O)O)cc1` has an IC50 [1] of 0.38 µM.
In the case of `CCCCc1nc(Cl)c(CC(=O)OC)n1Cc1ccc(NC(=O)c2ccccc2-c2ccccc2C(=O)O)cc1`, the IC50 [1] is reported as 0.19 µM.
With `CCCCc1nc(Cl)c(CC(=O)OC)n1Cc1ccc(NC(=O)c2c(OC)cccc2C(=O)O)cc1` the IC50 [1] was 0.08 µM.
For `CCCCc1nc(Cl)c(CC(=O)O)n1Cc1cccc(C(=O)O)c1`, the IC50 [1] was 100 µM.
In the case of `CCCCCCCc1nccn1Cc1ccc(NC(=O)c2ccccc2C(=O)O)cc1`, the IC50 [1] is reported as 1.1 µM.
Work on `CCCCc1nc(Cl)c(CC(=O)OC)n1Cc1ccc(NC(=O)c2c(C)cccc2C(=O)O)cc1` yielded an IC50 [1] of 0.032 µM.
Work on `CCCCc1nc(CO)c(Cl)n1Cc1ccc(C(=O)O)cc1` yielded an IC50 [1] of 100 µM.
`CCCCc1nc(Cl)c(CO)n1Cc1ccc(OC)cc1` showed an IC50 [1] of 100 µM.
For `CCCCc1nc(Cl)c(Cc2nnn[nH]2)n1Cc1ccc(-c2nnn[nH]2)cc1`, the pKa [2] was 4 and the IC50 [1] was 1.2 µM.
`CC(C)c1nccn1Cc1ccc(NC(=O)c2ccccc2C(=O)O)cc1` showed an IC50 [3] of 12 µM.
`CCCCc1nc(Cl)c(COC)n1Cc1ccc(C(=O)N2CCC[C@H]2C(=O)O)cc1` gave an IC50 [1] of 6.4 µM.
Work on `CCCCc1nccn1Cc1ccc(NC(=O)c2ccccc2C(=O)O)cc1` yielded an IC50 [3] of 0.62 µM.
With `CCCCc1nc(Cl)c(COC)n1Cc1ccc(C(=O)Nc2ccccc2C(=O)O)cc1` the IC50 [1] was 8 µM.
`CCCCc1nc(Cl)c(CC(=O)OC)n1Cc1ccc(NC(=O)c2cccc([N+](=O)[O-])c2C(=O)O)cc1` gave an IC50 [1] of 0.4 µM.
`CCCCc1nc(Cl)c(CC(=O)OC)n1Cc1ccc(NC(=O)c2ccc([N+](=O)[O-])cc2C(=O)O)cc1` showed an IC50 [1] of 6.9 µM.
`CCCCc1nc(Cl)c(CC(=O)OC)n1Cc1ccc(NC(=O)C(F)(F)F)cc1` gave a pKa [2] of 9.5 and an IC50 [1] of 27 µM.
`CCCCc1nc(Cl)c(CC(=O)OC)n1Cc1ccc(NC(=O)c2cccc(NS(=O)(=O)C(F)(F)F)c2)cc1` showed an IC50 [1] of 1.3 µM.
With `CCCCCCc1nccn1Cc1ccc(NC(=O)c2ccccc2C(=O)O)cc1` the IC50 [3] was 0.35 µM.
`CCCCc1nc(Cl)c(CC(=O)OC)n1Cc1ccc(NC(=O)c2cc(C)ccc2NS(=O)(=O)C(F)(F)F)cc1` gave a pKa [2] of 4.5 and an IC50 [1] of 0.81 µM.
With `O=C(O)c1ccccc1C(=O)Nc1ccc(Cn2c(CCCc3ccccc3)nc(Cl)c2CO)cc1` the IC50 [1] was 80 µM.
Compound `CCCCc1nc(Cl)c(COC)n1Cc1ccc(NC(=O)C(CC(=O)O)c2ccccc2)cc1` (configuration not stated) has an IC50 [1] of 7.5 µM.
`CCc1nccn1Cc1ccc(NC(=O)c2ccccc2C(=O)O)cc1` showed an IC50 [3] of 8.5 µM.
For `CCCCc1nc(Cl)c(CC(=O)OC)n1Cc1ccc(NC(=O)c2cc(Br)ccc2NS(=O)(=O)C(F)(F)F)cc1`, the pKa [2] was 4.5 and the IC50 [1] was 40 µM.
For `C1CCC(NC2CCCCC2)CC1.CCCCc1nc(Cl)c(CC(=O)OC)n1Cc1ccc(NC(=O)c2c(Cl)ccc(Cl)c2C(=O)O)cc1`, the IC50 [1] was 0.018 µM.
In the case of `CCCCc1nc(Cl)c(CO)n1Cc1ccc(C=O)cc1`, the IC50 [1] is reported as 28 µM.
In the case of `CCCCc1nc(CC(=O)O)c(Cl)n1Cc1ccc(C(=O)O)cc1`, the IC50 [1] is reported as 19 µM.
Compound `CCCCc1nc(CC(=O)OC)c(Cl)n1Cc1ccc(NC(=O)c2ccccc2C(=O)O)cc1` has an IC50 [1] of 0.42 µM.
Work on `CCCCc1nc(Cl)c(COC)n1Cc1ccc(NC(=O)CC(C(=O)O)c2ccccc2)cc1` (configuration not stated) yielded an IC50 [1] of 2.8 µM.
With `CCCCc1nc(Cl)c(CC(=O)OC)n1Cc1ccc(NS(=O)(=O)C(F)(F)F)cc1` the pKa [2] was 4.5 and the IC50 [1] was 2.1 µM.
`CCCCc1nc(Cl)c(CC(=O)OC)n1Cc1ccc([N+](=O)[O-])cc1` showed an IC50 [1] of 100 µM.
In the case of `CCCCc1nc(Cl)c(COC)n1Cc1ccc(C(=O)N[C@H](Cc2ccccc2)C(=O)O)cc1`, the IC50 [1] is reported as 6.1 µM.
For `CCCCc1nc(Cl)c(CC(=O)OC)n1Cc1ccc(NC(=O)/C=C\C(=O)O)cc1`, the IC50 [1] was 11 µM.
Work on `CCCCc1nc(Cl)c(CC(=O)O)n1Cc1ccccc1[N+](=O)[O-]` yielded an IC50 [1] of 15 µM.
With `CCCCc1nc(Cl)c(CC(=O)OC)n1Cc1ccc(NCc2ccccc2)cc1` the IC50 [1] was 40 µM.
Compound `O=C(O)c1ccccc1C(=O)Nc1ccc(Cn2cncc2CO)cc1` has an IC50 [3] of over 100 µM.
`CCCCc1nc(Cl)c(CC(=O)OC)n1Cc1ccc(NC(=O)c2ccc(NS(=O)(=O)C(F)(F)F)cc2)cc1` gave an IC50 [1] of 84 µM.
Work on `CCCCc1nc(Cl)c(COC)n1Cc1ccc(C(=O)N2CCC[C@@H]2C(=O)O)cc1` yielded an IC50 [1] of 120 µM.
For `CCCCc1nc(Cl)c(CC(=O)OC)n1Cc1ccccc1NC(=O)c1ccccc1C(=O)O`, the IC50 [1] was 100 µM.
Compound `CCCCc1nc(Cl)c(CC(=O)OC)n1Cc1ccc(NC(=O)C2CCCCC2NS(=O)(=O)C(F)(F)F)cc1` (stereo in doubt; 51) has a pKa [2] of 7.6 and an IC50 [1] of 4.5 µM.
For `CCCCc1nc(Cl)c(COC)n1Cc1ccc(N(C)C(=O)c2c(Cl)ccc(Cl)c2C(=O)O)cc1`, the IC50 [1] was 5.7 µM.
In the case of `CCCCc1nc(Cl)c(CC(=O)OC)n1Cc1ccc(N)cc1`, the IC50 [1] is reported as 100 µM.
`CCCCc1nc(Cl)c(CC(=O)OC)n1Cc1ccc(NC(=O)c2cc(Cl)ccc2NS(=O)(=O)C(F)(F)F)cc1` showed a pKa [2] of 4.5 and an IC50 [1] of 5.9 µM.
In the case of `CCCCc1nc(Cl)c(CC(=O)OC)n1Cc1ccc(NC(=O)C2CCCCC2NS(=O)(=O)C(F)(F)F)cc1` (stereo in doubt; 50), the pKa [2] is reported as 7.6 and the IC50 [1] is reported as 3.9 µM.
For `CCCCc1nc(Cl)c(CC(=O)O)n1Cc1ccc(CC(=O)O)cc1`, the IC50 [1] was 13 µM.
